Drawing on ChEMBL document CHEMBL2407001, “Synthesis, in vitro antifungal activity and in silico study of 3-(1,2,4-triazol-1-yl)flavanones” (2013), this text covers MIC and Ratio for 15 molecules.

Converted amounts (≈) assume the structure as drawn.

Holding throughout (format): functional
One experiment concerns Nakaseomyces glabratus. Nature of the experiment: Antifungal activity against Candida glabrata ATCC 90030 after 24 to 72 hrs by microdilution method. An outline of the steps:
(§1)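 Broth microdilution MIC in U-bottom 96-well plates. Compound stock made in Sabouraud dextrose broth/DMSO (9:1) and serially diluted with SDB. Fungal suspension (1 × 10^3 CFU/mL) added to give a final inoculum of 0.5 × 10^3 CFU/mL. Plates incubated at 35 °C and read at 24, 48 and 72 h. MIC is the lowest concentration with no visible growth compared with a drug-free control well.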

The test system of the next experiment is Aspergillus niger. Nature of the experiment: Antifungal activity against Aspergillus niger ATCC 16404 after 24 to 72 hrs by microdilution method. The method in brief:
as §1
A general note: In broth dilution the organism is exposed to a series of concentrations in liquid medium.

Experiment [1] relates to Saccharomyces cerevisiae. Nature of the experiment: Antifungal activity against Saccharomyces cerevisiae NCYC 694 after 24 to 72 hrs by microdilution method. The method in brief:
as §1

Experiment [2] deals with Candida albicans. Nature of the experiment: Antifungal activity against Candida albicans ATCC 10231 after 24 to 72 hrs by microdilution method. The method in brief:
as §1

The subject of experiment [3] is Saccharomyces cerevisiae. Put plainly: Antifungal activity against Saccharomyces cerevisiae ATCC 9763 after 24 to 72 hrs by microdilution method. The method in brief:
as §1

In experiment [4] the test system is Saccharomyces cerevisiae. Nature of the experiment: Ratio of fluconazole MIC to compound MIC for Saccharomyces cerevisiae NCYC 694.
Experiment [5] has as its system Candida albicans. Nature of the experiment: Ratio of fluconazole MIC to compound MIC for Candida albicans ATCC 10231.

Consider `O=C1c2ccccc2O[C@@H](c2ccccc2)[C@@H]1n1cncn1` (relative stereo), for which the MIC – broadly, the lowest concentration found to suppress growth – against Nakaseomyces glabratus was > 62.5 µg/mL; in the experiment with Aspergillus niger it was > 62.5 µg/mL; with Saccharomyces cerevisiae [1], > 125 µg/mL; against Candida albicans [2], 31.3 µg/mL (≈ 107 µM); against Saccharomyces cerevisiae [3], 125 µg/mL (≈ 429 µM).

With `O=C1c2ccccc2O[C@@H](c2ccc(Cl)cc2)[C@@H]1n1cncn1` (relative stereo), the MIC was > 62.5 µg/mL in the experiment with Nakaseomyces glabratus; > 62.5 µg/mL against Aspergillus niger; > 125 µg/mL with Saccharomyces cerevisiae [1]; 3.9 µg/mL (≈ 12 µM) in the experiment with Candida albicans [2]; 3.9 µg/mL (≈ 12 µM) in the experiment with Saccharomyces cerevisiae [3].

Take `O=C1c2ccccc2O[C@@H](c2ccc(F)cc2)[C@@H]1n1cncn1` (relative stereo): the MIC with Nakaseomyces glabratus is 31.3 µg/mL (≈ 101 µM); with Aspergillus niger, > 62.5 µg/mL; with Saccharomyces cerevisiae [1], 0.98 µg/mL (≈ 3.17 µM); in the experiment on Candida albicans [2] it was 3.9 µg/mL (≈ 12.6 µM); in the experiment with Saccharomyces cerevisiae [3], 3.9 µg/mL (≈ 12.6 µM). The Ratio was determined as 16 in the experiment with Saccharomyces cerevisiae [4] and 8 in the experiment with Candida albicans [5].

`Cc1ccc([C@@H]2Oc3ccccc3C(=O)[C@H]2n2cncn2)cc1` (relative stereo): the minimal inhibitory concentration (MIC) in the experiment on Nakaseomyces glabratus was > 62.5 µg/mL; in the experiment with Aspergillus niger, > 62.5 µg/mL; with Saccharomyces cerevisiae [1] it was > 125 µg/mL; in the experiment on Candida albicans [2], > 125 µg/mL; in the experiment on Saccharomyces cerevisiae [3], > 125 µg/mL.

On to `COc1ccc([C@@H]2Oc3ccccc3C(=O)[C@H]2n2cncn2)cc1` (relative stereo), for which the MIC in the experiment with Nakaseomyces glabratus was > 62.5 µg/mL; in the experiment with Aspergillus niger it was > 62.5 µg/mL; in the experiment with Saccharomyces cerevisiae [1], > 125 µg/mL; against Candida albicans [2] it was > 125 µg/mL; in the experiment on Saccharomyces cerevisiae [3], 125 µg/mL (≈ 389 µM).

As for `O=C1c2ccccc2O[C@@H](c2cccc(Cl)c2)[C@@H]1n1cncn1` (relative stereo), the MIC with Nakaseomyces glabratus is 62.5 µg/mL (≈ 192 µM); in the experiment with Aspergillus niger it was > 62.5 µg/mL; against Saccharomyces cerevisiae [1], 1.95 µg/mL (≈ 5.99 µM); against Candida albicans [2] it was 3.9 µg/mL (≈ 12 µM); against Saccharomyces cerevisiae [3] it was > 125 µg/mL. Further, the Ratio in the experiment on Saccharomyces cerevisiae [4] and in the experiment on Candida albicans [5] was 8 each time.

In the case of `O=C1c2ccccc2O[C@@H](c2cccc(F)c2)[C@@H]1n1cncn1` (relative stereo), the minimal inhibitory concentration (MIC) in the experiment on Nakaseomyces glabratus is > 62.5 µg/mL; against Aspergillus niger it was > 62.5 µg/mL; against Saccharomyces cerevisiae [1], > 125 µg/mL; in the experiment on Candida albicans [2], 15.6 µg/mL (≈ 50.4 µM); in the experiment on Saccharomyces cerevisiae [3], 15.6 µg/mL (≈ 50.4 µM). Moreover, the Ratio in the experiment with Candida albicans [5] was determined as 2.

Turning to `COc1cccc([C@@H]2Oc3ccccc3C(=O)[C@H]2n2cncn2)c1` (relative stereo), the MIC is > 62.5 µg/mL against Nakaseomyces glabratus; > 62.5 µg/mL against Aspergillus niger; > 125 µg/mL in the experiment on Saccharomyces cerevisiae [1]; > 125 µg/mL against Candida albicans [2]; > 125 µg/mL in the experiment on Saccharomyces cerevisiae [3].

With `O=C1c2ccccc2O[C@@H](c2ccccc2Cl)[C@@H]1n1cncn1.O=[N+]([O-])O` (relative stereo), the MIC was > 62.5 µg/mL with Nakaseomyces glabratus; > 62.5 µg/mL against Aspergillus niger; > 125 µg/mL with Saccharomyces cerevisiae [1]; > 125 µg/mL with Candida albicans [2]; 125 µg/mL in the experiment with Saccharomyces cerevisiae [3].

On to `COc1ccccc1[C@@H]1Oc2ccccc2C(=O)[C@H]1n1cncn1.O=[N+]([O-])O` (relative stereo), for which the MIC with Nakaseomyces glabratus was > 62.5 µg/mL; against Aspergillus niger, > 62.5 µg/mL; against Saccharomyces cerevisiae [1], > 125 µg/mL; against Candida albicans [2] it was > 125 µg/mL; with Saccharomyces cerevisiae [3] it was > 125 µg/mL.

`O=C1c2ccccc2O[C@@H](c2ccc(Cl)cc2Cl)[C@@H]1n1cncn1` (relative stereo): the minimum inhibitory concentration (MIC) is > 62.5 µg/mL in the experiment on Nakaseomyces glabratus; > 62.5 µg/mL against Aspergillus niger; 31.3 µg/mL (≈ 86.9 µM) against Saccharomyces cerevisiae [1]; 125 µg/mL (≈ 347 µM) in the experiment on Candida albicans [2]; 31.3 µg/mL (≈ 86.9 µM) in the experiment on Saccharomyces cerevisiae [3].

In the case of `O/N=C1\c2ccccc2O[C@@H](c2ccccc2)[C@@H]1n1cncn1` (relative stereo), the MIC against Nakaseomyces glabratus was > 62.5 µg/mL; against Aspergillus niger, > 62.5 µg/mL; with Saccharomyces cerevisiae [1] it was > 125 µg/mL; against Candida albicans [2], > 125 µg/mL; against Saccharomyces cerevisiae [3], 125 µg/mL (≈ 408 µM).

With `O/N=C1\c2ccccc2O[C@@H](c2ccc(Cl)cc2Cl)[C@@H]1n1cncn1` (relative stereo), the minimal inhibitory concentration (MIC) in the experiment with Nakaseomyces glabratus was > 62.5 µg/mL; against Aspergillus niger, > 62.5 µg/mL; in the experiment with Saccharomyces cerevisiae [1], > 125 µg/mL; in the experiment with Candida albicans [2], > 125 µg/mL; against Saccharomyces cerevisiae [3], 62.5 µg/mL (≈ 167 µM).

Regarding `OC(Cn1cncn1)(Cn1cncn1)c1ccc(F)cc1F` [FLUCONAZOLE], the minimal inhibitory concentration (MIC) in the experiment on Nakaseomyces glabratus was 31.3 µg/mL (≈ 102 µM); with Aspergillus niger, > 125 µg/mL; against Saccharomyces cerevisiae [1] it was 15.6 µg/mL (≈ 50.9 µM); with Candida albicans [2], 31.3 µg/mL (≈ 102 µM); in the experiment with Saccharomyces cerevisiae [3] it was 15.6 µg/mL (≈ 50.9 µM).

Take `CC(=O)N1CCN(c2ccc(OCC3COC(Cn4ccnc4)(c4ccc(Cl)cc4Cl)O3)cc2)CC1` (stereo unspecified) [KETOCONAZOLE]: the minimal inhibitory concentration (MIC) in the experiment with Aspergillus niger amounted to 15.6 µg/mL (≈ 29.4 µM).
